Source: PubChem BioAssay (several laboratories)
Many of the other results were omitted from the sample, so hits are more common in it than they were.
CHOP inhibitor: inhibitors of CHOP promoter induction, primary screen, cell-based, unfolded protein response, luciferase reporter; CHO-K1 CHOP-promoter luciferase, tunicamycin-induced, 15-18 h; 220,000 tested, 3.8% active; inhibition, % at 10 µM; AID 2732, 2010;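 active = compounds that reduced the stress-induced luciferase reporter signal by more than about 70% of percent inhibition, limit read from the data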;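 note: 0% = tunicamycin plus vehicle and 100% = wells without tunicamycin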
UPR XBP1 act: activators of adaptive XBP1 UPR arm, primary screen, cell-based, CHO-XBP1 luciferase reporter, luminescence, uHTS | IRE1-XBP1 UPR activation; percent of tunicamycin response, DMSO as zero | activation, % at 20 µM | 330,000 tested, 0.33% active | AID 463104, 2010;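 active = versus positive control, 20 µM dose yields 30% or more activation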;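 note: 100% = tunicamycin at 10 µg/mL and 0% = DMSO only wells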
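Material: CHO-XBP1 cells stably carrying IRE1-XBP1-driven luciferase reporter / Amount: 1000 cells per well / Compound: 20 µM, 1% DMSO / Times: 6 h treatment, 37 °C / Detection: luciferase luminescence / Measure: % activation of reporter signal versus tunicamycin and DMSO controls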
697 NFkB inh: inhibitors of PMA/ionomycin-induced NF-kB reporter, 697 cells, primary screen, B-cell NF-kB inhibitor project, cell-based, luminescence, uHTS; 697 B-cell NF-kB luciferase reporter, 16 h; inhibition, % at 4 µM; 330,000 tested, 0.33% active; in the data active = inhibition above about 35%
Jurkat NFkB inh: inhibitors of induced NF-kB luciferase reporter, primary screen, TCR NF-kB activation inhibitor project, cell-based, luminescence, uHTS; Jurkat, PMA/ionomycin-induced NF-kB luciferase reporter; inhibition, % at 4 µM; 330,000 tested, 0.53% active; AID 435003, 2010; in the data active = inhibition above about 50%
UPR CHOP act: activators of apoptotic CHOP UPR arm, primary screen, cell-based, CHO-CHOP luciferase reporter, luminescence, uHTS. UPR activation; percent of tunicamycin response over DMSO baseline. activation, % at 10 µM. 330,000 tested, 0.34% active;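 active = at 10 µM dose, activation of 40% or more, normalized to positive control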;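 note: 100% = tunicamycin at 10 µg/mL and 0% = DMSO alone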
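Evaluation: % reporter activation, DMSO baseline versus tunicamycin full activation; System: CHO-CHOP luciferase reporter cell line; Input: 500 cells/well; Incubation: 6 h compound treatment, 37 °C; Measured by: Steady-Glo luciferase luminescence; Dosing: one dose, 10 µM in 0.5% DMSO; Buffer or medium: F12 medium, 10% FBS; Benchmarks: positive tunicamycin 10 µg/mL, negative DMSO alone.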
The depositor's hits bear a star; · = no result given.

SMILES	CHOP inhibitor	UPR XBP1 act	697 NFkB inh	Jurkat NFkB inh	UPR CHOP act
CCC1(c2ccc(F)cc2)NC(=O)N(CC(=O)Nc2ccc3c(c2)OCCO3)C1=O (centres undefined)	·	0	14	12	1
O=c1[nH]n2c(=O)c3c([nH]c2c1N=Nc1cccc(Cl)c1)CCCC3	-7	-3	8	-1	-1
Cc1[nH]nc2c1C1(CCN(C(=O)OCc3ccccc3)CC1)C(C#N)=C(N)O2	73*	-2	-3	-17	-2
N#C/C(=C/c1ccc(CNC(=O)C(=O)Nc2cc(Cl)cc(Cl)c2)o1)C(=O)NCc1cccnc1	82*	21	-16	-26	0
CCCN(CCC)C1Sc2ccc(C(=O)OC)cc2NC1=O (centres undefined)	82*	-2	-5	-10	0
O=C1N(Nc2ccccc2)C(c2ccc(Br)cc2)C12CCCC2 (centres undefined)	94*	-1	-3	-3	-2
COc1ccc(-c2cc(C(=O)Nc3cc(Br)ccc3O)no2)cc1	·	5	-98	-29	1
CCOc1ncccc1C(=O)Nc1ccc2c(c1)OCCCO2	·	4	18	-12	3
CN(C)S(=O)(=O)c1cccc(NC(=S)N/N=C/c2cc(Br)ccc2O)c1	72*	3	-10	32	-1
COc1ccccc1C1CC(=O)Nc2cc3c(cc21)OCCO3 (centres undefined)	·	8	-39	42	-1
CSC1=C(C#N)C(c2ccc3c(c2)OCO3)C2=C(CCCC2=O)N1 (centres undefined)	19	-2	-8	3	0
CC(=O)Nc1ccc(S(=O)(=O)NC2(C(F)(F)F)NC(=O)N(Cc3ccccc3)C2=O)cc1 (centres undefined)	·	-2	1	-6	0
CCn1cc(Cl)c(C(=O)N2N=C3/C(=C/c4cccs4)CCCC3C2c2cccs2)n1 (centres undefined)	83*	0	19	-3	1
Cc1cc(Br)cc(C)c1NC(=S)NC(=O)CC(C)C	92*	2	-16	7	2
COc1cc2[nH]c(=S)nc(NC3CCCC3)c2cc1OC	-38	·	·	·	·
O=C(NCCN1CCc2ccccc2C1)C1CC(=O)N(C2CCCC2)C1 (centres undefined)	89*	-2	2	-9	0
NC(=S)n1[nH]c(-c2ccc([N+](=O)[O-])cc2)c(N=Nc2cccc(Cl)c2)c1=O	83*	-4	8	4	0
O=C(CS(=O)c1ccc(C(F)(F)F)cc1[N+](=O)[O-])Oc1ccccc1 (centres undefined)	88*	0	-19	-39	16
CN(C)c1ccc(/C=N/NC(=O)CN2CCN(c3ccc(F)cc3)CC2)cc1	82*	2	8	11	4
Cc1ccc(N2CCN(CC(O)COc3cccc4ccccc34)CC2)cc1 (centres undefined)	86*	1	18	3	-1
Cc1cccc(-c2nc(-c3ccncc3)no2)c1	·	-4	-183	-96	-1
N#Cc1nc(COc2ccc(Cl)cc2)oc1N1CCCCCC1	71*	-1	6	7	5
CCc1nnc(NC(=O)CSc2nnc3c(C)cc4c(C)ccc(C)c4n23)s1	-9	-2	-19	32	1
CC(C)C(NC(=O)c1cccc(S(=O)(=O)N2CCOCC2)c1)C(=O)NCc1ccc(Cl)cc1 (centres undefined)	·	-3	14	2	0
CCOC(=O)C1(CCC(C)C)CC(CSc2nc3ccccc3[nH]2)OC1=O (centres undefined)	89*	-5	-39	4	-3
SMILES	CHOP inhibitor	UPR XBP1 act	697 NFkB inh	Jurkat NFkB inh	UPR CHOP act
Cc1ccc(S(=O)(=O)c2c(C)nn(C(C)(C)C)c2OC(=O)c2ccc(Br)o2)cc1	72*	3	-37	5	9
CN(C)c1ccc(/C=N/NC(=O)c2ccccc2)cc1	-2	-2	-78	-30	0
CCOc1ccc(NC(=S)Nc2ccc(C)c([N+](=O)[O-])c2)cc1	70*	-2	-20	-13	0
COc1ccc(CNS(=O)(=O)c2ccc3c(c2)NC(=O)C(C)S3)cc1 (centres undefined)	·	-4	-46	-12	-3
O=C(Nc1cc(Cl)ccc1Cl)C1CC(=O)N(c2ccc(Br)cc2)C1 (centres undefined)	70*	0	5	-19	1
CCOC(=O)CC1C(=O)NCCN1c1nc2ccc(C)cn2c(=O)c1/C=C1\SC(=S)N(CC(C)C)C1=O (centres undefined)	10	3	9	-16	1
CC(C)C(NC(=O)Cc1ccccc1[N+](=O)[O-])C(C)C	15	1	-6	3	1
CCCCc1nc(N)c(C#N)c(-c2ccco2)c1CCC	77*	1	-2	7	0
CCc1nnc(NC(=O)c2cc(S(=O)(=O)N3CCOCC3)ccc2N2CCCCC2)s1	72*	·	·	·	·
O=C(Nc1ccsc1C(=O)NC1CCCCC1)c1ccc(F)cc1	70*	4	-7	-10	0
CC(C)n1c(SCCCc2ccccc2)nc2c1c(=O)[nH]c(=O)n2C	97*	·	·	·	·
Cc1cccc(Nc2ncnc(N)c2[N+](=O)[O-])n1	29	-1	2	-10	0
CCOC(=O)C(C(=O)Nc1cccc(C)n1)C1CCCCC1 (centres undefined)	19	-3	-6	-6	-1
CC1C=CCC2C(=O)N(c3cccc(C(=O)Nc4ccc(F)cc4)c3)C(=O)C12 (centres undefined)	·	-5	20	-1	0
Cc1ccc(C(O)P(=O)(OC2CCCCC2)OC2CCCCC2)cc1 (centres undefined)	27	1	3	4	1
O=C(CSc1ccccc1)NCC1(N2CCCCC2)CCCCC1	·	-5	-1	-2	0
CCOC(=O)c1sc(Nc2ccc(OCC)cc2)nc1C	73*	5	6	-8	2
CC(=O)c1ccc(S(=O)(=O)Nc2ccc(-c3ccc4nnc(C)n4n3)cc2)cc1	-23	1	12	-13	-1
O=C(N/N=C/c1ccc(OC(=O)c2ccccc2)cc1)c1ccc(CN2CCOCC2)cc1	71*	0	10	-5	0
O=P(OC1CCCCC1)(OC1CCCCC1)C(O)c1ccc(Cl)cc1Cl (centres undefined)	92*	4	9	26	-1
